Measurements taken from ChEMBL document CHEMBL4152203, “Antiproliferative hydrogen sulfide releasing evodiamine derivatives and their apoptosis inducing properties” (Eur J Med Chem, 2018).
pIC50: −log10 of the molar value. Calls of active or inactive are those of the source. No cut-off for these calls is given here.

How the values were obtained:
MCF7 = test: Antiproliferative activity against human MCF7 cells after 72 hrs by MTT assay; assay type: functional, cell-based; details: MCF7, 72 h
In short: (§1)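 Cells seeded and pre-incubated 24 h at 37 °C, 5% CO2, then exposed to compounds for 72 h. MTT (5 mg/mL stock) added for 4 h, formazan dissolved in DMSO for 10 min at room temperature, absorbance read at 570 nm. 0.1% DMSO as negative and 5-FU as positive reference. IC50 derived from inhibition ratios; mean ± SD of three independent experiments.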

HL-60 [1] = test: Induction of apoptosis in human HL60 cells assessed as early apoptotic cells at 1.2 uM after 48 hrs by Annexin V-FITC/propidium iodide staining-based flow cytometric analysis (reference value: 2.31%); assay type: functional
HL-60 [2] = test: Induction of apoptosis in human HL60 cells assessed as decrease in cyclin B1 protein expression level at 0.3 to 1.2 uM after 48 hrs by Western blot analysis; assay type: functional, cell-based
In short: (§2)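 HL-60 treated in triplicate with 0.3, 0.6 or 1.2 μM compound; exposure is 72 h in the methods and 48 h in the legend. Lysates were run on 10% SDS-PAGE, transferred to nitrocellulose, blocked in 5% milk, and probed overnight at 4 °C with monoclonal antibodies (Bcl-2, Bax, cytochrome c, caspase-9/-3, p53, cyclin B1, cdc2). ECL detection; densitometry relative to GAPDH.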

SGC-7901 = test: Antiproliferative activity against human SGC7901 cells after 72 hrs by MTT assay; assay type: functional, cell-based; details: SGC-7901, 72 h; in short: as §1
HL-60 [3] = test: Induction of mitochondrial membrane potential loss in human HL60 cells assessed as cell population with mitochondrial membrane potential collapse at 0.6 uM after 48 hrs by JC1 staining-based flow cytometry analysis (reference value: 7.65%); assay type: functional
HL-60 [4] = test: Induction of apoptosis in human HL60 cells assessed as decrease in cdc2 protein expression level at 0.3 to 1.2 uM after 48 hrs by Western blot analysis; assay type: functional, cell-based; in short: as §2
HL-60 [5] = test: Induction of apoptosis in human HL60 cells assessed as morphological changes by measuring nuclear fragmentation at 0.3 to 1.2 uM after 48 hrs by Hoechst 33258 staining-based fluorescence microscopic analysis; assay type: functional, cell-based
In short: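 HL-60 pre-incubated 24 h, then treated 48 h with 0, 0.3, 0.6 or 1.2 μM compound or vehicle. Cells were harvested, washed twice in PBS, stained with Hoechst 33258 (2 mg/mL in PBS) for 15 min at room temperature in darkness, washed, mounted and examined by fluorescence microscopy with a DAPI filter.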

HL-60 [6] = test: Antiproliferative activity against human HL60 cells after 72 hrs by MTT assay; assay type: functional, cell-based; details: HL-60, 72 h; in short: as §1
HL-60 [7] = test: Induction of apoptosis in human HL60 cells assessed as apoptotic cells after 48 hrs by Annexin V-FITC/propidium iodide staining-based flow cytometric analysis; assay type: functional, cell-based
PBMC = test: Antiproliferative activity against human PBMC cells after 72 hrs by MTT assay; assay type: cell-based; in short: as §1
HL-60 [8] = test: Induction of apoptosis in human HL60 cells assessed as upregulation of caspase9 level at 0.3 to 1.2 uM after 48 hrs by Western blot analysis; assay type: functional, cell-based; in short: as §2
HL-60 [9] = test: Cell cycle arrest in human HL60 cells assessed as accumulation at G1 phase at 0.6 uM after 48 hrs by propidium iodide/RNase A staining-based flow cytometric analysis (reference value: 65.75%); assay type: functional
HL-60 [10] = test: Induction of apoptosis in human HL60 cells assessed as downregulation of Bcl2 expression at 0.3 to 1.2 uM after 48 hrs by Western blot analysis; assay type: functional, cell-based; in short: as §2
HL-60 [11] = test: Induction of apoptosis in human HL60 cells assessed as early apoptotic cells at 1.2 uM after 48 hrs by Annexin V-FITC/propidium iodide staining-based flow cytometric analysis (reference value: 1.11%); assay type: functional
HL-60 [12] = test: Induction of mitochondrial membrane potential loss in human HL60 cells assessed as cell population with intact mitochondrial membrane potential at 0.3 uM after 48 hrs by JC1 staining-based flow cytometry analysis (reference value: 92.35%); assay type: functional
HL-60 [13] = test: Cell cycle arrest in human HL60 cells assessed as accumulation at S phase at 0.6 uM after 48 hrs by propidium iodide/RNase A staining-based flow cytometric analysis (reference value: 24.06%); assay type: functional

CN1c2ccccc2C(=O)N2CCc3c(n(CCCCC(=O)OCCCCOc4ccc(-c5cc(=S)ss5)cc4)c4ccccc34)C21 (stereo unspecified)
pIC50 (MCF7): 4.35 | Activity (HL-60 [1]): 48.08% | Activity (HL-60 [2]): Active | pIC50 (SGC-7901): < 4.30 | Activity (HL-60 [3]): 21.32% | Activity (HL-60 [4]): Active | Activity (HL-60 [5]): Active | pIC50 (HL-60 [6]): 6.24 | Activity (HL-60 [7]): Dose-dependent effect | pIC50 (PBMC): < 4.00 | Activity (HL-60 [8]): Active | Activity (HL-60 [9]): 38.55% | Activity (HL-60 [10]): Active | Activity (HL-60 [11]): 12.6% | Activity (HL-60 [12]): 86.67% | Activity (HL-60 [13]): 41.81%
